For experiment [1], the system named is CCRF S-180. Put plainly: animal or person. To be noted: Mus musculus, CCRF S-180, ip, 240 h, read-out: Inhibition.
For experiment [2], the system named is H22. Put plainly: animal or person. Conditions: Mus musculus, H22, ip, 240 h, read-out: Inhibition.
Experiment [3] relates to CCRF S-180. Put plainly: Antitumor activity in mouse xenografted with S180 cells assessed as inhibition of tumor growth at 15 mg/kg/day, im after 10 days. The class given is functional. Conditions: CCRF S-180, im, 240 h, route intramuscular. The method, boiled down:
(§1)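 S-180 or H-22 cells expanded in mice for 10 days, then 2.5 × 10⁶ viable tumor cells per mouse injected subcutaneously into the armpit of female mice (9 per treated group, 18 negative controls). Compound given im once daily for 10 consecutive days; saline negative control, cyclophosphamide 30.0 mg/kg ip positive control. Tumors excised and weighed on day 10; inhibition rate = (C − T)/C × 100 from mean tumor weights.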

Experiment [4] deals with Mus musculus. Put plainly: Effect on body weight in mouse bearing H22 cells at 5 mg/kg/day, im after 10 days. The class given is functional. Conditions: route intramuscular. The method, boiled down: (§2)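 Female tumor-bearing mice (S-180 or H-22, 2.5 × 10⁶ cells subcutaneously in armpit) dosed im once daily for 10 consecutive days; saline negative control. Initial and end body weights recorded per group.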

Experiment [5] deals with Mus musculus. The experiment in a line: Effect on body weight in mouse bearing H22 cells at 20 mg/kg/day, im after 10 days. In kind it is functional. To be noted: route intramuscular. The method, boiled down: as §2
Experiment [6] has as its system HL-60. Put plainly: Cytotoxicity against human HL60 cells after 48 hrs by MTT assay. In kind it is functional, cell-based. Conditions: HL-60, 48 h. In outline:
(§3)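 MTT read-out after 48 h drug exposure; MTT then added for a further 4 h at 37 °C, formazan dissolved in DMSO, absorbance at 570 nm. Triplicate wells in three independent experiments; IC50 = concentration giving 50% inhibition of cell viability, values are means of three experiments.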

Experiment [7] deals with K562. Put plainly: Cytotoxicity against human K562 cells after 48 hrs by MTT assay. The class given is functional, cell-based. To be noted: K562, 48 h. In outline:
as §3
(In general: Tetrazolium dyes change colour on reduction, which living cells bring about.)

Experiment [8] in a line: Cytotoxicity against multidrug-resistant human K562R cells after 48 hrs by MTT assay. The class given is functional, cell-based. To be noted: K-562R. In outline: as §3
Experiment [9] relates to PC-3. Put plainly: Cytotoxicity against human PC3 cells after 48 hrs by MTT assay. Conditions: PC-3, 48 h. In kind it is functional, cell-based. In outline: as §3
Experiment [10] concerns MCF7. The experiment in a line: Cytotoxicity against human MCF7 cells after 48 hrs by MTT assay. The class given is functional, cell-based. To be noted: MCF7, 48 h. The method, boiled down: as §3
A short description of experiment [11]: Cytotoxicity against human ECA109 cells after 48 hrs by MTT assay. The class given is functional, cell-based. To be noted: ECa-109, 48 h. In outline: as §3
Experiment [12] concerns Bel-7402. The experiment in a line: Cytotoxicity against human BEL-7402 cells after 48 hrs by MTT assay. The class given is functional, cell-based. To be noted: Bel-7402, 48 h. The method, boiled down:
as §3

Experiment [13] relates to K562. The experiment in a line: Cell cycle arrest in human K562 cells assessed as accumulation at G2/M phase at 0.01 uM after 48 hrs by flow cytometry. The class given is functional. The method, boiled down:
(§4)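 K562 cells in exponential growth exposed 48 h to 0–1 µM compound. Cells washed twice in PBS, fixed in 70% ethanol at −20 °C, RNase-treated 1 h at 37 °C, stained with propidium iodide 30 min at 4 °C. DNA content by flow cytometry gives cell-cycle phase distribution and apoptotic fraction.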

The subject of experiment [14] is K562. The experiment in a line: Cell cycle arrest in human K562 cells assessed as accumulation at S phase at 0.01 uM after 48 hrs by flow cytometry. In kind it is functional. The method, boiled down: as §4
Experiment [15] deals with K562. Put plainly: Induction of apoptosis in human K562 cells at 0.1 uM after 48 hrs by flow cytometry. In kind it is functional. The method, boiled down:
as §4

In experiment [16] the test system is K562. The experiment in a line: Induction of apoptosis in human K562 cells at 1 uM after 48 hrs by flow cytometry. In kind it is functional. In outline: as §4
In general terms: In flow cytometry, cells or beads pass a laser one at a time.

Experiment [17] deals with Mus musculus. Put plainly: Effect on body weight in mouse bearing S180 cells at 15 mg/kg/day, im after 10 days. In kind it is functional, CCRF S-180. To be noted: route intramuscular. The method, boiled down:
as §2

The subject of experiment [18] is Mus musculus. Put plainly: Antitumor activity in mouse xenografted with H22 cells assessed as inhibition of tumor growth at 5 mg/kg/day, im after 10 days. To be noted: 240 h, route intramuscular. In kind it is functional. The method, boiled down: as §1
Experiment [19] deals with Mus musculus. Put plainly: Antitumor activity in mouse xenografted with H22 cells assessed as inhibition of tumor growth at 20 mg/kg/day, im after 10 days. To be noted: 240 h, route intramuscular. The class given is functional. The method, boiled down: as §1
Experiment [20] has as its system A549. Put plainly: Cytotoxicity against human A549 cells after 48 hrs by MTT assay. In kind it is functional, cell-based. To be noted: A549, 48 h. The method, boiled down: as §3

As usually defined, the IC50 is the point on the concentration scale where inhibition reaches its midpoint. Read a low IC50 as greater potency in that assay.

Regarding `O=P1(N(CCCl)CCCl)NCCCO1` (stereo not given) [CYCLOPHOSPHAMIDE ANHYDROUS], the inhibition in vivo at 30 mg/kg/day in [1] came to 63.5%; in experiment [2], 36.2%.

For the compound `COc1cc(-n2c(-c3ccc(Br)cc3)cn(C(C)=O)c2=O)cc(OC)c1OC`, the inhibition in vivo at 15 mg/kg/day in experiment [3] is 55.3%. Besides, the Activity is 26.8 g in experiment [4]; 27.6 g in experiment [5]; 31% in experiment [13]; 54% in experiment [14]; 45.6% in experiment [15]; 78.6% in experiment [16]. Also, in [17], the Activity was 35.1 g. Moreover, the concentration for half-maximal inhibition (IC50) in [6] is 0.2 µM; in experiment [7] it was 1 µM; in experiment [8] it was 0.9 µM; in [9], 3.1 µM; in [10], 10.6 µM; in experiment [11], 3.8 µM. Also, the concentration for half-maximal inhibition (IC50) in experiment [12] was 1.2 µM; in [20] it was 1.3 µM. Also, the inhibition in vivo at 5 mg/kg/day in experiment [18] worked out at 29.4%. Also, the inhibition in vivo at 20 mg/kg/day in experiment [19] was found to be 55.5%.

Source of the values: ChEMBL document CHEMBL1142371, “Synthesis and biological evaluation of imidazol-2-one derivatives as potential antitumor agents” (Bioorg Med Chem, 2008).
